Data: ChEMBL document CHEMBL5696442, “Discovery of type II inhibitors of TGFβ-activated kinase 1 (TAK1) and mitogen-activated protein kinase kinase kinase kinase 2 (MAP4K2)” (J Med Chem, 2015)

Assays:
[1] = molecular target: Calcium/calmodulin-dependent protein kinase type 1D (Homo sapiens) (UniProt Q8IU85); assay: Inhibition of CAMK1D (unknown origin) at 10 uM by Ambit Kinomescan binding assay relative to control
[2] = molecular target: Mitogen-activated protein kinase kinase kinase 1 (Homo sapiens) (UniProt Q13233); assay: Inhibition of MAP3K1 Lys2 labeling site in human A-375 cells at 5 uM by KiNativ Profiling analysis relative to control; type: cell-based
[3] = molecular target: Mitogen-activated protein kinase 14 (Homo sapiens, UniProt Q16539); assay: Inhibition of p38alpha K2 labeling site in human Huh-7 cells at 10 uM by KiNativ Profiling analysis relative to control; type: cell-based
[4] = molecular target: Serine/threonine-protein kinase 26 (Homo sapiens) (UniProt Q9P289); assay: Inhibition of MST4 Lys1 labeling site in human A-375 cells at 0.05 uM by KiNativ Profiling analysis relative to control; type: cell-based
[5] = molecular target: T1, Myotonin-protein kinase (Homo sapiens) (UniProt Q09013); assay: Inhibition of DMPK1 K2 labeling site in human Huh-7 cells at 1 uM by KiNativ Profiling analysis relative to control; type: cell-based
T1 sequence (whole entry): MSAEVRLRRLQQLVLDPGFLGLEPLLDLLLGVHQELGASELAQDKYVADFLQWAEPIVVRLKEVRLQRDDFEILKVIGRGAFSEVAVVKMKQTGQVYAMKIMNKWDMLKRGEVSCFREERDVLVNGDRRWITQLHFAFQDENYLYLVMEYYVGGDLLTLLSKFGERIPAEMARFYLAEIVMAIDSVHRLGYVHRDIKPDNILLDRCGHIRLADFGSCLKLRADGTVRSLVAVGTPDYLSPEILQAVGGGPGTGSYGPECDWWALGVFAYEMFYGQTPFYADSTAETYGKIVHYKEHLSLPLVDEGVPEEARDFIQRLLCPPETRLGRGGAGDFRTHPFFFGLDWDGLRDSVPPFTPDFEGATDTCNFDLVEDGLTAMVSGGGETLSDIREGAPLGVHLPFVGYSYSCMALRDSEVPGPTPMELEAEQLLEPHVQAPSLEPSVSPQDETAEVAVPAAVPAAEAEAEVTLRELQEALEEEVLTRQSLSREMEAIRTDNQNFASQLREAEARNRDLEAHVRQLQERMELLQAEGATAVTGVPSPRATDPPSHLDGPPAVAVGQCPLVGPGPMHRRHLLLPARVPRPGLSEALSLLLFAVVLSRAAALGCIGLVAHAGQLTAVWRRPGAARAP

[6] = molecular target: Protein-tyrosine kinase 2-beta (Homo sapiens) (UniProt Q14289); assay: Inhibition of PYK2 (unknown origin) at 10 uM by Ambit Kinomescan binding assay relative to control; values are per cent of control
[7] = molecular target: Serine/threonine-protein kinase PLK1 (Homo sapiens) (UniProt P53350); assay: Inhibition of PLK1 Lys2 labeling site in human A-375 cells at 5 uM by KiNativ Profiling analysis relative to control; type: cell-based
[8] = molecular target: Serine/threonine-protein kinase WNK4 (Homo sapiens) (UniProt Q96J92); assay: Inhibition of Wnk4 Lys2 labeling site in human A-375 cells at 0.5 uM by KiNativ Profiling analysis relative to control; type: cell-based
[9] = molecular target: T2, Serine/threonine-protein kinase Sgk3 (Homo sapiens) (UniProt Q96BR1); assay: Inhibition of SGK3 Lys1 labeling site in human A-375 cells at 0.5 uM by KiNativ Profiling analysis relative to control; type: cell-based
T2 sequence (whole entry): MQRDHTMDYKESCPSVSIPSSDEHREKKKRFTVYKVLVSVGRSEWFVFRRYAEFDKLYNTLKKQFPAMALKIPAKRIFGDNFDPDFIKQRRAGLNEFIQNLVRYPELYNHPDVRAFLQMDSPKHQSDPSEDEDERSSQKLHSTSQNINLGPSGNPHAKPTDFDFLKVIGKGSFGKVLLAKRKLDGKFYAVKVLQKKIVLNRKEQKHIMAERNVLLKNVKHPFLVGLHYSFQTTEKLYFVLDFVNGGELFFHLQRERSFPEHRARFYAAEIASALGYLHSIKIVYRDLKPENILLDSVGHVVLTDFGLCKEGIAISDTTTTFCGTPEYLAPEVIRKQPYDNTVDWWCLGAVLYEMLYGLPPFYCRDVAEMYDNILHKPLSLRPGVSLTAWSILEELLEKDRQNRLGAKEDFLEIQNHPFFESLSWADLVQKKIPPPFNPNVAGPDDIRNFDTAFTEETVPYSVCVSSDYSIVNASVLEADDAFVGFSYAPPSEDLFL

[10] = test system: Tyrosine-protein kinase ABL1 (Homo sapiens), P00519 [F317I]; assay: Inhibition of phosphorylated ABL1 F317I mutant (unknown origin) at 1 uM by Ambit Kinomescan binding assay relative to control; values are per cent of control
[11] = molecular target: cAMP-dependent protein kinase catalytic subunit alpha (Homo sapiens) (UniProt P17612); assay: Inhibition of PKAC alpha (unknown origin) at 1 uM by Ambit Kinomescan binding assay relative to control
Method in brief: (§1)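 In vitro ATP-site competition binding assay against a panel of over 420 kinases (KinomeScan), with compound tested at 10 or 1 μM.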

[12] = molecular target: Phosphatidylinositol 4-kinase beta (Homo sapiens) (UniProt Q9UBF8); assay: Inhibition of PI4KB ATP labeling site harbouring VPHTQAVVLNSKDKAPYLIYVEVLECENFDTTSVPAR in human A-375 cells at 0.05 uM by KiNativ Profiling analysis relative to control; type: cell-based
[13] = molecular target: Ribosomal protein S6 kinase alpha-1 (Homo sapiens) (UniProt Q15418); assay: Inhibition of C-terminal RSK1 kinase domain 2 (unknown origin) at 1 uM by Ambit Kinomescan binding assay relative to control; method in brief: as §1
[14] = molecular target: Serine/threonine-protein kinase 4 (Homo sapiens) (UniProt Q13043); assay: Inhibition of MST1 Lys2 labeling site harbouring DIKAGNILLNTEGHAK in human A-375 cells at 5 uM by KiNativ Profiling analysis relative to control
[15] = molecular target: Activated CDC42 kinase 1 (Homo sapiens) (UniProt Q07912); assay: Inhibition of ACK Lys1 labeling site in human A-375 cells at 0.5 uM by KiNativ Profiling analysis relative to control; type: cell-based
[16] = molecular target: Protein kinase C alpha type (Homo sapiens) (UniProt P17252); assay: Inhibition of PKCa Lys2 labeling site in human Huh-7 cells at 1 uM by KiNativ Profiling analysis relative to control; type: cell-based
[17] = molecular target: Cyclin-dependent kinase 1 (Homo sapiens) (UniProt P06493); assay: Inhibition of CDC2 Lys2 labeling site in human Huh-7 cell lysate at 1 uM by KiNativ Profiling analysis relative to control; type: subcellular
[18] = molecular target: Serine/threonine-protein kinase 4 (Homo sapiens) (UniProt Q13043); assay: Inhibition of MST1 Lys2 labeling site harbouring IHRDIKAGNILLNTEGHAK in human Huh-7 cells at 1 uM by KiNativ Profiling analysis relative to control

Serine/threonine-protein kinase 4 (Homo sapiens), sequence (Q13043 whole entry, looked up): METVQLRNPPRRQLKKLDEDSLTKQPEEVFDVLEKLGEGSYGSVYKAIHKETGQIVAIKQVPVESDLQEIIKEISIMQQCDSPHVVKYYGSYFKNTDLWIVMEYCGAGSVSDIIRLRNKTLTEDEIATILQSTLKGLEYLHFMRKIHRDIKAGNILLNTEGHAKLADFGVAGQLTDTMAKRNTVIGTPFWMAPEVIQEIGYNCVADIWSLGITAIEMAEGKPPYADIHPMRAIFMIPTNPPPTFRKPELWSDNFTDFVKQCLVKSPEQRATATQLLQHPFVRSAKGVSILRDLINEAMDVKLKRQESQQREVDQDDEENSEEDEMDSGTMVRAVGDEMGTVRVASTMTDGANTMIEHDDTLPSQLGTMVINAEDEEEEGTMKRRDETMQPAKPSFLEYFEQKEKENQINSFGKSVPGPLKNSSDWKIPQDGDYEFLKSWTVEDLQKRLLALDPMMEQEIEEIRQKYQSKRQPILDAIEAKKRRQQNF
Cyclin-dependent kinase 1 (Homo sapiens), sequence (P06493 whole entry, looked up): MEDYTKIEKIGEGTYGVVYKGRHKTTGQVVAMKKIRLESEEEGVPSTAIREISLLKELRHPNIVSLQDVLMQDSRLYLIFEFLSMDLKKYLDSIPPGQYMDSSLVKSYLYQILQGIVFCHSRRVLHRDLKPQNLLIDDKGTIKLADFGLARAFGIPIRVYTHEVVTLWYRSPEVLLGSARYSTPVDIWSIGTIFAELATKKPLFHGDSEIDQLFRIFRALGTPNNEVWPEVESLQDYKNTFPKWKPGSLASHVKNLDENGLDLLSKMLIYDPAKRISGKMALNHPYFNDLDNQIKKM
Protein-tyrosine kinase 2-beta (Homo sapiens), sequence (Q14289 whole entry, looked up): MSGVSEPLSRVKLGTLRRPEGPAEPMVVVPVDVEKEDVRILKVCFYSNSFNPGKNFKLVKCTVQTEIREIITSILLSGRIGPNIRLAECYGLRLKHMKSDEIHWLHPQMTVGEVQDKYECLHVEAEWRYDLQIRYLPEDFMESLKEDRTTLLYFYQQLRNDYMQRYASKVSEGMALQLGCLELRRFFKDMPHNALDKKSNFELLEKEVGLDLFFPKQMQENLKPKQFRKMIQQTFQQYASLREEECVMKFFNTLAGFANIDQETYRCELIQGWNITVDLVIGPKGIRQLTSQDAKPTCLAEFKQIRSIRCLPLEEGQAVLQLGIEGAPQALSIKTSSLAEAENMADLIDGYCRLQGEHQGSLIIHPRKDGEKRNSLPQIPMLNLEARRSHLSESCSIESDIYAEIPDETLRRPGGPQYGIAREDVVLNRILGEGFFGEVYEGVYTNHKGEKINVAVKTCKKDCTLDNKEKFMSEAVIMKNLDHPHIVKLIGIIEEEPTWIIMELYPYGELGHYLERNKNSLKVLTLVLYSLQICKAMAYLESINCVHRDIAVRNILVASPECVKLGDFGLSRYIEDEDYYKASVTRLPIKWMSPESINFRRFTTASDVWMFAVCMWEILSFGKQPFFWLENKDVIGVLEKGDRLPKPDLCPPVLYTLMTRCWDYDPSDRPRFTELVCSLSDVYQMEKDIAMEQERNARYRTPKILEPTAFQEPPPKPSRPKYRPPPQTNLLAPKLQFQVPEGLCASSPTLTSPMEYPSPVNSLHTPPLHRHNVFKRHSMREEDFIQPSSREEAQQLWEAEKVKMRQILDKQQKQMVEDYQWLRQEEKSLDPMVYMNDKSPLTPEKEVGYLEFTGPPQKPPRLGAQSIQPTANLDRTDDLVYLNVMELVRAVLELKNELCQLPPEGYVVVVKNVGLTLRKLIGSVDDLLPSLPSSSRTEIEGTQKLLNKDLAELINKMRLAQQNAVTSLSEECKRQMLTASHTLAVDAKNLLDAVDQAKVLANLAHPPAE
Serine/threonine-protein kinase 26 (Homo sapiens), sequence (Q9P289 2-416 limits assumed): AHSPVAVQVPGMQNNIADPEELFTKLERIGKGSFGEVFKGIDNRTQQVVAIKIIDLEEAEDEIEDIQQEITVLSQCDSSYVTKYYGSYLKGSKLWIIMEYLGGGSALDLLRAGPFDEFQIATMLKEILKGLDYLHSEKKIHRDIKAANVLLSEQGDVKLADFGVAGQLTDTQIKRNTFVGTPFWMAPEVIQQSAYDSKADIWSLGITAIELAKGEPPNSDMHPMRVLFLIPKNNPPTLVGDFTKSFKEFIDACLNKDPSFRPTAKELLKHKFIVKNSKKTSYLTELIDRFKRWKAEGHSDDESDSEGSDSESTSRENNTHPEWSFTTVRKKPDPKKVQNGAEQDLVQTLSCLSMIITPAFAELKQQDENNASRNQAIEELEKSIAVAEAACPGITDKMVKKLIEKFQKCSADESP
Tyrosine-protein kinase ABL1 (Homo sapiens), P00519 [F317I], sequence (P00519 whole entry F317I): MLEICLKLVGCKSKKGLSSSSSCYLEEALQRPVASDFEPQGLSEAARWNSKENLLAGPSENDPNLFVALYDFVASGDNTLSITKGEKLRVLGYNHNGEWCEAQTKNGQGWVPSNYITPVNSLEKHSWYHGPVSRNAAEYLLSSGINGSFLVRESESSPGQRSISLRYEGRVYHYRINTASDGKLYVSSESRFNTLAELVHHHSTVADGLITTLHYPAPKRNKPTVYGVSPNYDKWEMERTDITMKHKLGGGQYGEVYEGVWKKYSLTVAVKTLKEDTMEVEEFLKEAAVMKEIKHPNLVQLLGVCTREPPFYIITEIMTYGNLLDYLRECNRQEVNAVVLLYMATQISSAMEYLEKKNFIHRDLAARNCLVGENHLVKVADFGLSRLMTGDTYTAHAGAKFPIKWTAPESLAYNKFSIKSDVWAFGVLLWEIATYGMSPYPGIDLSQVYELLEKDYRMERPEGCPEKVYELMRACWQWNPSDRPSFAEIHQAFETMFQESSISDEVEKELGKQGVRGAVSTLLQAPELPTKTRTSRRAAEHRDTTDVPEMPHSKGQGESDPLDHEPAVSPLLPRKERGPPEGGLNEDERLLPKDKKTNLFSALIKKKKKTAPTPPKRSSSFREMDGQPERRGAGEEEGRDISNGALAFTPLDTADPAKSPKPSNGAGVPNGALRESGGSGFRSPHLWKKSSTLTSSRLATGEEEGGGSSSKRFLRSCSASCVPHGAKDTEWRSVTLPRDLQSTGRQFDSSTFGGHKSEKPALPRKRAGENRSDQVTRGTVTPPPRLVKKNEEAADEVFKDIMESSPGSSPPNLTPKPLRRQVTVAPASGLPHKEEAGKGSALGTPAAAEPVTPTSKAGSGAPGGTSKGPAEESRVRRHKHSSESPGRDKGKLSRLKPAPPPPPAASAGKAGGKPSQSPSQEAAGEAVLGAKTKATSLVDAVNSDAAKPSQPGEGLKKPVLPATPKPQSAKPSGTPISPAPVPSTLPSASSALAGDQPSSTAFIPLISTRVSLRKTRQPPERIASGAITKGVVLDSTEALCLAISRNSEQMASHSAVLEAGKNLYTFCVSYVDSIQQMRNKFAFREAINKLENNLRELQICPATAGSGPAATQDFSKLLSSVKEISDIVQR
Calcium/calmodulin-dependent protein kinase type 1D (Homo sapiens), sequence (Q8IU85 whole entry, looked up): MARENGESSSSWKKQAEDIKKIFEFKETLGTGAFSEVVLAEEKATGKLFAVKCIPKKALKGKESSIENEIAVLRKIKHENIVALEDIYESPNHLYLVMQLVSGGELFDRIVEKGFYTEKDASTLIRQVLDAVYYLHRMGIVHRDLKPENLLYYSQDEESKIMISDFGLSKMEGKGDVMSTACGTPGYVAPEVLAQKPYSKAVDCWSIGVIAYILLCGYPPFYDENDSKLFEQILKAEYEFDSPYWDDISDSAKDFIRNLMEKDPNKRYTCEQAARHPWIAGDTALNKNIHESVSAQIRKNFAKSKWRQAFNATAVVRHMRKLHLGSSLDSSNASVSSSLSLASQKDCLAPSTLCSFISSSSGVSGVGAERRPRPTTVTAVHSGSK
Serine/threonine-protein kinase PLK1 (Homo sapiens), sequence (P53350 whole entry): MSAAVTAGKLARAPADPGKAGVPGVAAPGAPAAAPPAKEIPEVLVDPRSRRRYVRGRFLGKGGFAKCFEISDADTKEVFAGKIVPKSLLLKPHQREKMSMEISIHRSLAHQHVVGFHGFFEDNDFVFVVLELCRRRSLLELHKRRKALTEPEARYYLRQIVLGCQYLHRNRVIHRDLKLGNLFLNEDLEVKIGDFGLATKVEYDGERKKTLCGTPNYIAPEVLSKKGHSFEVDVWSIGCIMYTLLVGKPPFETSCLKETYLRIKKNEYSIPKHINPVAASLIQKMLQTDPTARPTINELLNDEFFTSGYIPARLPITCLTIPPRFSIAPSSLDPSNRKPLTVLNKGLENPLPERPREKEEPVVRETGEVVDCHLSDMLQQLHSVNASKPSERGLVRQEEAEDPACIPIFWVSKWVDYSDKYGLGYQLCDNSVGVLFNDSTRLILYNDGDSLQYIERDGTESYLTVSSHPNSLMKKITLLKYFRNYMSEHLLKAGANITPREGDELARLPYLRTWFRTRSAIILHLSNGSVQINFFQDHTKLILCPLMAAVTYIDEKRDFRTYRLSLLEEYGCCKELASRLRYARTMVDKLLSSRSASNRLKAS

In the case of `CCN1CCN(Cc2ccc(NC(=O)c3ccc(C)c(Oc4ccnc5[nH]ccc45)c3)cc2C(F)(F)F)CC1`, the inhibition [1] is reported as 6.2%, the inhibition [2] is reported as 83.9% and the inhibition [3] is reported as 6.8%. The inhibition [4] was -8.3%, the inhibition [5] was -7.6% and the residual activity [6] was 2.1%. It also gave an inhibition [7] of 17.6%, an inhibition [8] of 7.9% and an inhibition [9] of -9.6%.
In the case of `CCN1CCN(Cc2ccc(NC(=O)c3ccc(C)c(/C=C/c4cnc5[nH]ccc5c4OC)c3)cc2C(F)(F)F)CC1`, the percent of control [10] is reported as 22%, the inhibition [11] is reported as 84% and the inhibition [12] is reported as 11.6%. For the same molecule, the inhibition [13] was 50%, the inhibition [14] was 14.1% and the inhibition [15] was 35.2%.
For `CNc1cc(Oc2cc(C(=O)Nc3cc(N4CCN(C)CC4)cc(C(F)(F)F)c3)ccc2C)ncn1`, the inhibition [16] was 64.8%, the inhibition [17] was 0.4% and the inhibition [18] was -0.8%.
